According to ChEMBL document CHEMBL3352401, “Synthesis and antiviral activity of new phenylimidazopyridines and N-benzylidenequinolinamines derived by molecular simplification of phenylimidazo[4,5-g]quinolines” (Eur J Med Chem, 2014):

What was measured:
[1] = Antiviral activity against Simian virus 12 3651 (ATCC VR- 214) infected in BHK21 cells assessed as protection from virus-induced cytopathogenicity after 3 to 4 days by MTT method; assay type: functional, cell-based; settings: BHK-21
Method in brief: (§1)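 Confluent monolayers grown overnight (BHK-21 at 5×10⁴ cells/well for YFV and Reo-1; MDBK at 3×10⁴ cells/well for BVDV). Infection at m.o.i. 0.01 for 2 h in maintenance MEM-Earle with 0.5% inactivated FBS, then serial compound dilutions added. Viability read by MTT after 3–4 days at 37 °C. EC50 taken from linear regression against untreated controls.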

[2] = Cytotoxicity against mock-infected bovine MDBK cells assessed as reduction in proliferation after 72 hrs by MTT method; assay type: cell-based, Bos taurus; settings: cattle
Method in brief: (§2)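 MDBK and BHK cells seeded at 6 × 10⁵ and 1 × 10⁶ cells/mL respectively. Medium was MEM-Earle with L-glutamine, 1 mM pyruvate and kanamycin, plus 10% horse serum (MDBK) or 10% FBS (BHK). Cells exposed to serial compound dilutions at 37 °C, 5% CO₂; MTT viability read at 72 h. CC50 by linear regression versus untreated controls.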

Coxsackievirus B5 = assay: Antiviral activity against Coxsackievirus B5 Faulkner (ATCC VR-185) infected in Vero 76 cells after 3 days by plaque reduction assays; assay type: functional, organism-based; settings: Enterovirus B, Vero 76, 72 h
Yellow fever virus = assay: Antiviral activity against Yellow fever virus 17D Stamaril Pasteur J07B01 infected in BHK21 cells assessed as protection from virus-induced cytopathogenicity after 3 to 4 days by MTT method; assay type: functional, cell-based; settings: Stamaril Pasteur J07B01, BHK-21; method in brief: as §1
[3] = tested on: Human immunodeficiency virus 1; assay: Antiviral activity against HIV-13B infected in MT4 cells assessed as protection from virus-induced cytopathogenicity after 4 days by MTT method; assay type: functional, organism-based; settings: Human immunodeficiency virus 1, 3B, MT4, 96 h
Method in brief: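 HIV-1 IIIB, taken from persistently infected H9/IIIB supernatant. MT-4 cells (1×10⁴/well) in RPMI with serial compound dilutions, infected with 100 CCID50 (m.o.i. 0.01). Viability by MTT after 4 days at 37 °C. EC50 = 50% protection from cytopathogenicity, by linear regression against untreated controls. Compounds kept as 100 mM DMSO stocks, diluted in medium.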

[4] = Antiviral activity against Human respiratory syncytial virus A2 ATCC VR-1540 infected in Vero 76 cells after 5 days by plaque reduction assays; assay type: functional, cell-based; settings: ATCC VR-1540, Vero 76, 120 h
[5] = Cytotoxicity against mock-infected human MT4 cells assessed as reduction in proliferation after 96 hrs by MTT method; assay type: cell-based
Method in brief: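 Exponentially growing MT-4 cells seeded at 1 × 10⁵ cells/mL in RPMI-1640 with 10% FBS, penicillin and streptomycin. Held 96 h at 37 °C, 5% CO₂ with or without serial compound dilutions; viability by MTT. Compounds dissolved in DMSO at 100 mM stock, then diluted in medium. CC50 by linear regression.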

Human alphaherpesvirus 1 = assay: Antiviral activity against Human herpesvirus 1 strain KOS ATCC VR- 1493 infected in Vero 76 cells after 3 days by plaque reduction assays; assay type: functional, organism-based; settings: Human alphaherpesvirus 1, KOS ATCC VR1493, Vero 76, 72 h
[6] = tested on: Human poliovirus 1 strain Sabin; assay: Antiviral activity against Poliovirus 1 strain Sabin ATCC VR-1562 infected in Vero 76 cells after 2 days by plaque reduction assays; assay type: functional, organism-based; settings: Enterovirus C, ATCC VR-1562, Vero 76, 48 h
[7] = Antiviral activity against Bovine viral diarrhea virus 1-NADL ATCC VR-534 infected in MDBK cells assessed as protection from virus-induced cytopathogenicity after 3 to 4 days by MTT method; assay type: functional, cell-based; settings: Bovine viral diarrhea virus isolates and strains, ATCC VR-534, MDBK; method in brief: as §1
[8] = Cytotoxicity against mock-infected hamster BHK21 cells assessed as reduction in proliferation after 72 hrs by MTT method; assay type: cell-based, Mesocricetus auratus, BHK-21; method in brief: as §2
[9] = Antiviral activity against Vaccinia virus Lister ATCC VR-1549 infected in Vero 76 cells after 3 days by plaque reduction assays; assay type: functional, cell-based; settings: ATCC VR-1549, Vero 76, 72 h
[10] = tested on: Vesicular stomatitis Indiana virus; assay: Antiviral activity against Vesicular stomatitis Indiana virus ATCC VR 158 infected in Vero 76 cells after 2 days by plaque reduction assays; assay type: functional, organism-based; settings: ATCC VR 158, Vero 76, 48 h
[11] = Cytotoxicity against mock-infected African green monkey Vero 76 cells assessed as reduction in proliferation after 48 to 96 hrs by MTT method; assay type: cell-based; settings: chlorocebus sabaeus, Vero 76 cells (mock-infected)
Method in brief: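 Vero-76 cells seeded at 4 × 10⁵ cells/mL in D-MEM with L-glutamine, kanamycin and 10% FBS. Incubated at 37 °C, 5% CO₂, with or without serial dilutions of compound; viability read by MTT after 48–96 h. Run in parallel with antiviral assays. CC50 obtained by linear regression of % of untreated control.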

Compound: Nc1c(/N=C/c2ccc([N+](=O)[O-])cc2)cc2cccnc2c1Cl
- EC50 [1]: > 100 µM
- CC50 at 72 h [2]: > 100 µM
- EC50 (Coxsackievirus B5): > 100 µM
- EC50 (Yellow fever virus): > 100 µM
- EC50 [3]: > 100 µM
- EC50 [4]: 14 µM
- CC50 at 96 h [5]: 53 µM
- EC50 (Human alphaherpesvirus 1): > 100 µM
- EC50 [6]: > 100 µM
- EC50 [7]: 1.7 µM
- CC50 at 72 h [8]: > 100 µM
- EC50 [9]: 88 µM
- EC50 [10]: > 100 µM
- CC50 [11]: > 100 µM

Compound: Brc1cnc2[nH]c(C3CCCCC3)nc2c1
- EC50 [1]: > 100 µM
- CC50 at 72 h [2]: > 100 µM
- EC50 (Coxsackievirus B5): 20 µM
- EC50 (Yellow fever virus): > 100 µM
- EC50 [3]: > 100 µM
- EC50 [4]: > 100 µM
- CC50 at 96 h [5]: > 100 µM
- EC50 (Human alphaherpesvirus 1): > 100 µM
- EC50 [6]: > 100 µM
- EC50 [7]: > 100 µM
- CC50 at 72 h [8]: > 100 µM
- EC50 [9]: 16 µM
- EC50 [10]: > 100 µM
- CC50 [11]: > 100 µM

Compound: CC(=O)c1ccc(-c2nc3ccncc3[nH]2)cc1
- EC50 [1]: > 100 µM
- CC50 at 72 h [2]: > 100 µM
- EC50 (Coxsackievirus B5): > 100 µM
- EC50 (Yellow fever virus): > 100 µM
- EC50 [3]: > 100 µM
- EC50 [4]: > 100 µM
- CC50 at 96 h [5]: > 100 µM
- EC50 (Human alphaherpesvirus 1): > 100 µM
- EC50 [6]: > 100 µM
- EC50 [7]: 7 µM
- CC50 at 72 h [8]: > 100 µM
- EC50 [9]: > 100 µM
- EC50 [10]: > 100 µM
- CC50 [11]: > 100 µM

Compound: C#C[C@@]1(O)[C@H](O)[C@@H](CO)O[C@H]1n1ccc(N)nc1=O [2'-ETHYNYL-D-CYTIDINE]
- EC50 [6]: 23 µM
- CC50 [11]: > 100 µM

Compound: C[C@@]1(O)[C@H](O)[C@@H](CO)O[C@H]1n1cnc2c(=O)[nH]c(N)nc21 [2'-B-METHYL-GUANOSINE]
- CC50 at 72 h [2]: > 100 µM
- EC50 [7]: 1.1 µM
- CC50 at 72 h [8]: > 100 µM

Compound: N#Cc1ccc(/C=N/c2cc3cccnc3c(Cl)c2N)cc1
- EC50 [1]: > 100 µM
- CC50 at 72 h [2]: > 100 µM
- EC50 (Coxsackievirus B5): 46 µM
- EC50 (Yellow fever virus): > 100 µM
- EC50 [3]: > 100 µM
- EC50 [4]: 26 µM
- CC50 at 96 h [5]: 46 µM
- EC50 (Human alphaherpesvirus 1): > 100 µM
- EC50 [6]: > 100 µM
- EC50 [7]: 2 µM
- CC50 at 72 h [8]: > 100 µM
- EC50 [9]: > 100 µM
- EC50 [10]: > 100 µM
- CC50 [11]: > 100 µM

Compound: FC(F)(F)c1ccc(-c2nc3cc(Br)cnc3[nH]2)cc1
- EC50 [1]: > 100 µM
- CC50 at 72 h [2]: > 100 µM
- EC50 (Coxsackievirus B5): > 100 µM
- EC50 (Yellow fever virus): > 100 µM
- EC50 [3]: > 100 µM
- EC50 [4]: > 100 µM
- CC50 at 96 h [5]: > 100 µM
- EC50 (Human alphaherpesvirus 1): > 100 µM
- EC50 [6]: > 100 µM
- EC50 [7]: > 100 µM
- CC50 at 72 h [8]: > 100 µM
- EC50 [9]: 4 µM
- EC50 [10]: > 100 µM
- CC50 [11]: > 100 µM

Compound: CC(=O)c1ccc(-c2nc3cccnc3[nH]2)cc1
- EC50 [1]: > 100 µM
- CC50 at 72 h [2]: > 100 µM
- EC50 (Coxsackievirus B5): > 100 µM
- EC50 (Yellow fever virus): > 100 µM
- EC50 [3]: > 100 µM
- EC50 [4]: > 100 µM
- CC50 at 96 h [5]: > 100 µM
- EC50 (Human alphaherpesvirus 1): > 100 µM
- EC50 [6]: > 100 µM
- EC50 [7]: 65 µM
- CC50 at 72 h [8]: > 100 µM
- EC50 [9]: > 100 µM
- EC50 [10]: > 100 µM
- CC50 [11]: > 100 µM

Compound: N#Cc1ccc(-c2nc3cccnc3[nH]2)cc1
- EC50 [1]: > 100 µM
- CC50 at 72 h [2]: > 100 µM
- EC50 (Coxsackievirus B5): > 100 µM
- EC50 (Yellow fever virus): > 100 µM
- EC50 [3]: > 100 µM
- EC50 [4]: > 100 µM
- CC50 at 96 h [5]: > 100 µM
- EC50 (Human alphaherpesvirus 1): > 100 µM
- EC50 [6]: > 100 µM
- EC50 [7]: > 100 µM
- CC50 at 72 h [8]: > 100 µM
- EC50 [9]: > 100 µM
- EC50 [10]: > 100 µM
- CC50 [11]: > 100 µM

Compound: FC(F)(F)c1ccc(-c2nc3cccnc3[nH]2)cc1
- EC50 [1]: > 100 µM
- CC50 at 72 h [2]: > 100 µM
- EC50 (Coxsackievirus B5): 18 µM
- EC50 (Yellow fever virus): > 100 µM
- EC50 [3]: > 100 µM
- EC50 [4]: > 100 µM
- CC50 at 96 h [5]: > 100 µM
- EC50 (Human alphaherpesvirus 1): > 100 µM
- EC50 [6]: > 100 µM
- EC50 [7]: > 100 µM
- CC50 at 72 h [8]: > 100 µM
- EC50 [9]: > 100 µM
- EC50 [10]: > 100 µM
- CC50 [11]: > 100 µM

Compound: CC(=O)c1ccc(-c2nc3cc(Br)cnc3[nH]2)cc1
- EC50 [1]: > 100 µM
- CC50 at 72 h [2]: > 100 µM
- EC50 (Coxsackievirus B5): > 50 µM
- EC50 (Yellow fever virus): > 100 µM
- EC50 [3]: 28 µM
- EC50 [4]: > 50 µM
- CC50 at 96 h [5]: 28 µM
- EC50 (Human alphaherpesvirus 1): > 50 µM
- EC50 [6]: > 50 µM
- EC50 [7]: > 100 µM
- CC50 at 72 h [8]: > 100 µM
- EC50 [9]: > 50 µM
- EC50 [10]: > 50 µM
- CC50 [11]: 50 µM
